Results from ChEMBL document CHEMBL5113539, “Dihydromaniwamycin E, a Heat-Shock Metabolite from Thermotolerant Streptomyces sp. JA74, Exhibiting Antiviral Activity against Influenza and SARS-CoV-2 Viruses” (J Nat Prod, 2022).

Assays:
Influenza A virus = assay: Antiviral activity against influenza A virus A/Puerto Rico/8/34 (H1N1) infected in dog MDCK cells assessed as inhibition of viral cytopathic effect incubated for 48 hrs by crystal violet staining based plaque assay; assay type: functional, organism-based
Procedure, shortened: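 MDCK cells were grown in MEM with 10% FBS at 37 °C and 5% CO2. Compound was premixed with A/PR/8/34 (H1N1) containing 50–200 pfu for 30 min at room temperature. The mixture was adsorbed onto an MDCK monolayer for 30 min at 37 °C, washed, and incubated 2 days. Plaques were counted after crystal violet staining, and IC50 was taken from a logit–log plot.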

SARS-CoV-2 [1] = assay: Antiviral activity against SARS-CoV-2 infected in human 293TA cells assessed as reduction in cytopathic effect after 2 to 3 days by MTT assay; assay type: functional, organism-based; conditions: Severe acute respiratory syndrome coronavirus 2, 293TA
[2] = Cytotoxicity against human 293TA cells assessed as reduction in cell viability after 2 to 3 days by MTT assay; assay type: toxicity, cell-based; conditions: time 2-3 day
Vero C1008 = assay: Cytotoxicity against African green monkey VeroE6T cells assessed as reduction in cell viability after 2 to 3 days by MTT assay; assay type: toxicity, cell-based; conditions: chlorocebus sabaeus, time 2-3 day
SARS-CoV-2 [3] = assay: Antiviral activity against SARS-CoV-2 infected in African green monkey VeroE6T cells assessed as reduction in cytopathic effect after 2 to 3 days by MTT assay; assay type: functional, organism-based, Vero E6; conditions: Severe acute respiratory syndrome coronavirus 2, Vero C1008

CCCCCC/[N+]([O-])=N/[C@H](C)[C@H](C)O
IC50 (Influenza A virus): 25.7 µM | IC50 (SARS-CoV-2 [1]): 19.7 µM | Activity [2]: Non-Toxic | Activity (Vero C1008): Non-Toxic

CCC(CC)COC(=O)[C@H](C)N[P@](=O)(OC[C@H]1O[C@@](C#N)(c2ccc3c(N)ncnn23)[C@H](O)[C@@H]1O)Oc1ccccc1 [REMDESIVIR]
IC50 (SARS-CoV-2 [3]): 0.9 µM

CCCC/C=C/[N+]([O-])=N/[C@H](C)[C@H](C)O
IC50 (Influenza A virus): 63.2 µM | IC50 (SARS-CoV-2 [1]): 9.7 µM | IC50 (SARS-CoV-2 [3]): 16.4 µM | Activity [2]: Non-Toxic | Activity (Vero C1008): Non-Toxic
